Compounds with a hit are over-represented: about 0.3% of the library has one in this group of screens.
BasE inh: blocks the Acinetobacter baumannii siderophore enzyme BasE. inhibition, % (test concentration not listed). 0.1% of 84,000 active. AID 485350. purified BasE, fluorescence polarization binding displacement; in the data active = inhibition above about 25%, passing the limit was not always enough;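 also: 0% = negative plate control signal and 100% = positive plate control signal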
KSHV LANA nucl: LANA-nucleosome interaction inhibition. z-score (no concentration beside the values). AID 720717. FITC-LANA1-23 / chicken nucleosome fluorescence polarization; stronger effect = lower value. 0.3% of 51,000 active;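 active = both repeat wells score below -2 in polarization z-score versus plate sample wells, excluding overly bright wells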
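System – purified chicken nucleosomes with FITC-labelled LANA N-terminal peptide (1-23) · Amount – 240 nM purified chicken nucleosomes (480 nM peptide binding sites), final · Also added – 50 nM FITC-LANA1-23 probe · Medium – TEN-BT buffer, pH 7.5 · Incubation – compound with peptide–nucleosome mix 10–45 min at room temperature · Detection – fluorescence polarization, ex 480 nm, em 535 nm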
* = called active by the depositor; x = not tested or not shown; ! = not active in a repeat.

SMILES | BasE inh | KSHV LANA nucl
Cc1csc(C(C#N)C(=O)CSc2nc3ccccc3n2-c2ccccc2)n1 (stereo not given) | 35.1* | x
O=C(CSCc1ccccc1)Nc1cc(=O)[nH]c(=O)[nH]1 | 0.9 | -0.529
CCNC(=S)N1CCN(S(=O)(=O)c2ccc(Cl)cc2)CC1 | 3.5 | -2.15*
CCCN1CC=C2C(C#N)=C(N)C(C#N)(C#N)C(C(C)C)C2C1 (stereo not given) | 21.6 | -4.01*
Cc1c(CSC(=N)N)c(C)c(CSC(=N)N)c(C)c1CSC(=N)N | -2.6 | -2.87*
Nc1ccccc1OCCN1CCOCC1 | 1.0 | 0.935
CCOC(=O)/C(C#N)=C\c1cc2ccc(OC)cc2[nH]c1=O | 13.6 | -4.54*
COC(=O)c1c(C(C)(C)C)oc2c1cc(NS(=O)(=O)c1ccc(C)cc1)c1ccccc12 | -0.9 | x
Cc1nn(C)c2c(=O)c(=O)c2n(C)[nH]1 | 5.0 | -3.57*
CC(C)CCNC(=O)c1cc(=O)c2ccccc2o1 | -1.3 | x
Cc1ccc(C)c(OCCn2cc(/C=C3\C(=N)N4N=C(S(C)(=O)=O)SC4=NC3=O)c3ccccc32)c1 | 7.5 | -0.0335
CC(C)C(C(=O)O)N1C(=O)/C(=C/C=C/c2ccco2)SC1=S (stereo not given) | 24.1 | 0.004
O=C(c1ccc2c(c1)OCO2)N1CCN(C2c3ccccc3-c3ccccc32)CC1 | 3.0 | -2.33*
CC(OC(=O)c1cccnc1SC(C)C(=O)NC1(C#N)CCCCC1)C(=O)NC1(C#N)CCCCC1 (stereo not given) | -1.2 | x
CCOC(=O)c1ccc(NC(=O)C2=CSCCO2)cc1 | -4.5 | -0.104
N#C/C(=C/c1ccc(-c2cc(C(=O)O)ccc2Cl)o1)C(=O)NCCc1c[nH]c2ccccc12 | 30.8* | -0.032
S=c1[nH]c2cc(Cl)c3cccnc3c2o1 | 51.3* | 2.53
S=c1[nH]nc(CCCOc2ccc(Cl)cc2Cl)o1 | 3.0 | 1.07
CSc1nc2ccccc2n1CN1CCN(S(=O)(=O)c2ccccc2C#N)CC1 | 28.2 | x
COc1ccc(S(=O)(=O)N2CCN(C(=O)C(C)Oc3ccc(F)cc3)CC2)cc1 (stereo not given) | 1.3 | x
Clc1ccc(OCCCc2nc(-c3cccnc3)n[nH]2)c(Cl)c1 | 46.3* | x
CN(C)C(=O)CSc1nnc(-c2ccc(O)cc2)o1 | 0.2 | -2.01
CCSc1nc2c(cnn2-c2ccc(Cl)cc2)c(=O)[nH]1 | 1.0 | -0.407
CC(C)Nc1nc(-c2cccs2)cc(C(F)(F)F)c1C#N | 1.1 | x
COC(=O)C1=CNC=C(C(=O)OC)C1c1ccc(Cl)cc1 | 0.6 | 0.369
SMILES | BasE inh | KSHV LANA nucl
CC1(C)NC(=O)C(C#N)=C(SCc2ccccc2)S1 | 37.8* | -1.16
Cc1cc(C)nc(SCC(=O)Nc2nc(=O)c3ccccc3s2)n1 | 1.5 | -0.352
CC1=C(C(=O)Nn2cnc3cccc(F)c3c2=N)Sc2ccccc2N1 | 35.6* | x
O=C(Cn1cnc2ccccc21)OCc1ccc(Br)cc1 | 26.7* | x
COc1cc(C(=O)CSc2nccc(C)n2)cc(OC)c1OC | 5.7 | x
Cc1cc2[nH]c(=O)c(=O)[nH]c2cc1S(=O)(=O)N1CCN(CCOc2ccc(Cl)cc2)CC1 | -0.2 | 2.72
Cc1c(-c2cnccn2)ssc1=S | x | 0.356
CC(C)(C)OC(=O)N1CCC(CNC(=O)c2ccno2)CC1 | 1.9 | x
Cc1cc(C(=O)O)ccc1-n1c(C)ccc1C | 3.4 | 0.204
COc1ccccc1OCCNC(=O)c1n[nH]c2ccccc12 | -1.9 | x
CCn1c(O)c(C=Nc2cccc(O)c2)sc1=S | 0.3 | -2.41*
Cc1c(N(C)S(=O)(=O)c2cccc(C(=O)Nc3ccccc3N3CCOCC3)c2)c(=O)n(-c2ccccc2)n1C | 1.3 | x
CCN1CC=C2C(C#N)=C(N)C(C#N)(C#N)C(C)C2C1 (stereo not given) | 6.3 | -2.5*
Cc1ccc2nc(COC(=O)C3CCN(c4ccc(C(F)(F)F)cn4)CC3)cc(=O)n2c1 | 1.0 | x
Cc1ccnc(SCC(=O)c2cccs2)n1 | 60.5* | x
O=C(O)C1=C(Nc2ccccc2)OCC1=O | 1.5 | x
CC(C)C(=O)Nc1cccc(-c2nc3ccccc3o2)c1 | 1.4 | 0.634
O=C(O)CC1S/C(=N/N=C/c2ccccc2)NC1=O (stereo not given) | -0.2 | 0.673
O=C(/C=C/c1ccccc1)Nn1cnc2c(cnn2-c2ccccc2)c1=O | 1.4 | -1.15
CC(=O)Nc1ccc(/C=N/NC(=S)Nc2cccnc2)cc1 | 2.9 | x
C=CCNS(=O)(=O)c1cccc2nonc12 | -0.4 | x
CCc1c(CSC(=N)N)csc1C | -4.1 | -0.085
CCCC(C)C(=O)Nc1ccc(-c2nc3ccccc3o2)cc1 (stereo not given) | 1.0 | -2.25*
c1ccc2c(c1)nnn2CNCn1nnc2ccccc21 | 5.9 | -0.485
COc1ccc(NC(=O)CC2C(=O)N(C)C(=S)N2CCNC(C)=O)cc1 (stereo not given) | 0.1 | -0.29
SMILES | BasE inh | KSHV LANA nucl
CCSC1=NC2(CCCCC2)Nc2ccccc21 | 0.4 | x
CN(C)c1ccc2c3c(cccc13)C(=O)N(c1nc3ccccc3n1C)C2=O | 0.3 | -0.971
Cn1nc(-c2ccccc2)ccc1=O | 3.0 | -0.683
COC(=O)C1=C(N)Oc2cc(C)[nH]c(=O)c2C1c1ccccc1OC (stereo not given) | 43.1* | -0.772
COC(=O)c1ccc([C@@H]2Nc3c(C)cccc3[C@@H]3C=CC[C@@H]32)cc1 | -1.1 | x
OCCN(CCO)c1nc(N2CCCCC2)c2nc(N(CCO)CCO)nc(N3CCCCC3)c2n1 | 36.5*! | -2.3*!
COc1cccc(C(=O)NCCc2cc3ccc(OC)cc3[nH]c2=O)c1 | -6.1 | 0.267
CC(C)(C)c1ncc(C(=O)O)cn1 | -2.8 | 0.177
CCOc1cc(/C=C/c2ccccc2OC)cc(=O)c2c(C)oc(C)c12 | 16.3 | x
N#C/C(=C\c1ccc(-c2cc(C(F)(F)F)ccc2Cl)o1)C(=O)O | 0.2 | x
CCn1c(=O)cc(OCC(=O)O)c2ccccc21 | 1.9 | -1.07
COc1cccc(C(=O)Nc2nc3cc4c(cc3s2)OCO4)c1 | 0.7 | -1.04
NC(=O)c1ccsc1NC(=O)CSc1ccccc1 | -1.5 | 0.266
O=c1[nH]nc2c3c(cccc13)-c1ccccc1-2 | -2.8 | 1.91
CCN1CCN(c2ccc(N=Cc3cc(I)ccc3O)cc2)CC1 | 3.4 | -0.294
CCOC(=O)c1cnn(-c2cccc(C)c2)c1C1CCNCC1 | -0.9 | 0.361
CC(C(=O)N1CCCC1)N1CCN(S(=O)(=O)c2ccc3ccccc3c2)CC1 (stereo not given) | -0.3 | x
CCOc1ccc(C(=O)Nc2nc3cc4c(cc3s2)OCO4)cc1 | 0.7 | -2.24*
CN(C)CCN(C)CC1=CCC2CC1C2(C)C (stereo not given) | -1.2 | 0.441
C=CCSc1n[nH]c(C(C)(C)C)n1 | 0.3 | x
Cc1ccccc1-n1c2c(c(=O)[nH]c1=S)CN(Cc1ccco1)CN2 | 2.5 | 0.0145
O=c1cc(-c2ccc(O)c(O)c2)oc2cc(O)cc(O)c12 | 2.0 | -0.199
C/C(N)=C(/C#N)C(=O)CSc1nnc2sc3ccccc3n12 | 0.8 | x
Oc1ccc(-c2nc3c4ccccc4ncn3n2)cc1 | -0.2 | x
CCOC(=O)c1cc(-c2ccc(N(CC)CC)cc2)no1 | 5.2 | -4.77*
COc1ccc(-c2csc(/C(C#N)=C(\O)CSc3nccn3C)n2)cc1OC | 30.9* | x
COc1cccc2c1C(=O)c1c(O)c3c(c(O)c1C2=O)C[C@@](O)(C(=O)CO)C[C@@H]3O[C@H]1C[C@H](N)[C@H](O)[C@H](C)O1 | 15.3 | -8.45*!
CCN1CC=C2C(C#N)=C(N)C(C#N)(C#N)C(c3ccc(OC)c4ccccc34)C2C1 (stereo not given) | -0.5 | -0.78
CCOC(=O)c1cc2c(=O)n3ccccc3nc2n(C2CCCCC2)c1=NC(=O)c1cccnc1 | 1.9 | -2.58*
CCC(C)NS(=O)(=O)c1ccc(C)cc1C (stereo not given) | 1.6 | x
